Reference: ChEMBL document CHEMBL4699441, “Identification and Preclinical Evaluation of the Bicyclic Pyrimidine γ-Secretase Modulator BMS-932481” (ACS Med Chem Lett, 2019)
Activity calls are given as the source filed them. No cut-off for these calls is given here.

Tests used:
[1] = Inhibition of amyloid beta (1 to 42) secretion in human H4 cells overexpressing APP incubated for overnight by HTRF analysis; type: functional, cell-based
[2] = Reduction in amyloid beta (1 to 42) secretion in brain in triple transgenic LaFerla mouse at 30 mg/kg, po measured after 3 hrs relative to control; type: functional
How it was run: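 Triple transgenic LaFerla mice (APP Swedish, MAPT P301L, PSEN1 M146V) given 30 mg/kg po; brain Aβ1-42 measured 3 h postdose; n = 3.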

[3] = Reduction in amyloid beta (1 to 42) secretion in brain in Harlan Sprague-Dawley rat at 10 mg/kg, po measured after 3 hrs relative to control; type: functional
How it was run: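 Sprague–Dawley rats dosed 10 mg/kg po; brain Aβ1-42 measured 3 h postdose; n = 5.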

[4] = Plasma concentration in triple transgenic LaFerla mouse at 30 mg/kg, po measured after 3 hrs; type: ADME, organism-based
[5] = Plasma concentration in Harlan Sprague-Dawley rat at 10 mg/kg, po measured after 3 hrs; type: ADME, organism-based
[6] = Stability in human liver microsomes assessed as remaining compound measured after 10 mins by LC-MS/MS analysis; type: ADME, Microsome; settings: read-out: Stabilty
How it was run: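 High-throughput microsomal stability: 3 μM substrate, 1 mg/mL microsomal protein, 100 mM sodium phosphate pH 7.4, 37 °C; quenched at 10 min, LC–MS/MS, percent parent remaining reported.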

[7] = AUC (0 to 24 hrs) in Harlan Sprague-Dawley rat incubated for 24 hrs by LC-MS/MS analysis; type: ADME; set-up: time 24 hrs; settings: in vivo
[8] = species on record: Rattus norvegicus; experiment: Antialzheimer activity in Harlan Sprague-Dawley rat brain assessed as reduction in amyloid beta (1 to 42) AUC relative to control; type: functional; set-up: scale not given: the % may be the effect or the level left
[9] = Oral bioavailability in Sprague-Dawley rat incubated for 24 hrs by LC-MS/MS analysis; type: ADME, organism-based; settings: in vivo
[10] = Oral bioavailability in cynomolgus monkey incubated for 24 hrs by LC-MS/MS analysis; type: ADME, organism-based, Macaca fascicularis; settings: in vivo
[11] = Oral bioavailability in Beagle dog incubated for 24 hrs by LC-MS/MS analysis; type: ADME, organism-based, Canis lupus familiaris; settings: in vivo
[12] = target: Voltage-gated inwardly rectifying potassium channel KCNH2 (Homo sapiens, UniProt Q12809); experiment: Inhibition of human ERG by patch clamp method
[13] = Cardiotoxicity in rabbit assessed as NOAEL by telemetric analysis; type: toxicity, Oryctolagus cuniculus
[14] = Toxicity in rat assessed as increase in unconjugated bilirubin in plasma at 10 to 100 mg/kg, po administered for 4 days; type: organism-based; settings: in vivo, 96 h, dose 10-100 mg/kg, time 4 day
How it was run: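 Rats dosed orally at 10, 30 and 100 mg/kg for 4 days; plasma inspected and unconjugated bilirubin assessed.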

[15] = target: T1, UDP-glucuronosyltransferase 1A1 (Homo sapiens, UniProt P22309); experiment: Inhibition of human UGT1A1; type: ADME
T1 sequence (P22309 whole entry): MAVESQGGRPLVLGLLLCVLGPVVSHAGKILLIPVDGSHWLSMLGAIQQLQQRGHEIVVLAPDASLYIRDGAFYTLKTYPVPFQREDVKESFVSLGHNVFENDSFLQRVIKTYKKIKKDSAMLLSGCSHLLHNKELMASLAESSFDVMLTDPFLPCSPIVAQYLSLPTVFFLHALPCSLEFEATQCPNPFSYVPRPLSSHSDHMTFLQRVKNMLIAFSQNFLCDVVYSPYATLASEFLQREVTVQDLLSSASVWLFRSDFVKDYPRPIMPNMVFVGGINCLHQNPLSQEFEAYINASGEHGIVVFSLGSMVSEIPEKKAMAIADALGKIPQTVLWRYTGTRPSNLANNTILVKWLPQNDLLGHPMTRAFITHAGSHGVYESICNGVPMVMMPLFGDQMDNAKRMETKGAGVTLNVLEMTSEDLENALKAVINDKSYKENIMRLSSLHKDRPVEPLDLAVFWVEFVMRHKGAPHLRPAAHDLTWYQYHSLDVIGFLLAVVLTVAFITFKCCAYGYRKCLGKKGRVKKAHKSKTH

[16] = target: T2, Solute carrier organic anion transporter family member 1B1 (Homo sapiens, UniProt Q9Y6L6); experiment: Inhibition of OATP1B1 (unknown origin); type: ADME
T2 sequence (Q9Y6L6 whole entry): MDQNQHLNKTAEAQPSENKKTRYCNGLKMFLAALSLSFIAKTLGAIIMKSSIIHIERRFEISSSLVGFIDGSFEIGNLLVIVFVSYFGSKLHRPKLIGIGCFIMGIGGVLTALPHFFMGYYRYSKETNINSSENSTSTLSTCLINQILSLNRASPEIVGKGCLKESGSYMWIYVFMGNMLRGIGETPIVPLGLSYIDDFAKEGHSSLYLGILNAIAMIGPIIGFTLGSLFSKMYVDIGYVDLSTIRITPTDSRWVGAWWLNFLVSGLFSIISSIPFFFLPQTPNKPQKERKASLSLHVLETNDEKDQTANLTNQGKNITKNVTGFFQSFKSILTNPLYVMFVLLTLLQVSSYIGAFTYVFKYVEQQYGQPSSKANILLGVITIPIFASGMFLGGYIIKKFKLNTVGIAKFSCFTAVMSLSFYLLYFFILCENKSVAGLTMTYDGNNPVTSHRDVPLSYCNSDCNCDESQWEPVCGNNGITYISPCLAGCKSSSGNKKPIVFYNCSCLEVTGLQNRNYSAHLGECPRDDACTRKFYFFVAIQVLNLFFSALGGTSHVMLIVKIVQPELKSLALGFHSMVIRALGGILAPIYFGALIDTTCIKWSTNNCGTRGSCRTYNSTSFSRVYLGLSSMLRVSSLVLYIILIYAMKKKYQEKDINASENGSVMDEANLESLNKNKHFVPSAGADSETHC

[17] = Toxicity in rat assessed as hepatocellular necrosis at 10 to 100 mg/kg, po administered for 4 days by histological assay; type: organism-based; settings: in vivo, 96 h, dose 10-100 mg/kg, time 4 day
[18] = Octanol/water partition coefficient, logD of the compound at pH 6.5 by shake flask method; type: physicochemical
How it was run: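 Octanol/water partitioning by shake flask at pH 6.5.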

[19] = Fraction unbound in human plasma measured after 24 hrs by LC-MS/MS analysis; type: ADME, cell-free
[20] = tested on: Homo sapiens; experiment: Antialzheimer activity in human assessed as reduction in amyloid beta (1 to 42) AUC at 1.3 mg/kg qd relative to control; set-up: scale not given: the % may be the effect or the level left
[21] = tested on: Homo sapiens; experiment: as above; set-up: scale not given: the % may be the effect or the level left; remark: listed apart in the source
[22] = Suppression of total amyloid beta secretion in human H4 cells overexpressing APP incubated for overnight by Western blot analysis; type: ADME, cell-based
[23] = tested on: H4; experiment: Induction of amyloid beta (1 to 37) secretion in human H4 cells overexpressing APP incubated for overnight by Western blot analysis; type: functional, cell-based
[24] = tested on: H4; experiment: Induction of amyloid beta (1 to 38) secretion in human H4 cells overexpressing APP incubated for overnight by Western blot analysis; type: functional, cell-based
[25] = Ratio of drug level in brain to plasma in triple transgenic LaFerla mouse at 30 mg/kg, po measured after 3 hrs; type: ADME, organism-based

Sequence of Voltage-gated inwardly rectifying potassium channel KCNH2 (Q12809 whole entry): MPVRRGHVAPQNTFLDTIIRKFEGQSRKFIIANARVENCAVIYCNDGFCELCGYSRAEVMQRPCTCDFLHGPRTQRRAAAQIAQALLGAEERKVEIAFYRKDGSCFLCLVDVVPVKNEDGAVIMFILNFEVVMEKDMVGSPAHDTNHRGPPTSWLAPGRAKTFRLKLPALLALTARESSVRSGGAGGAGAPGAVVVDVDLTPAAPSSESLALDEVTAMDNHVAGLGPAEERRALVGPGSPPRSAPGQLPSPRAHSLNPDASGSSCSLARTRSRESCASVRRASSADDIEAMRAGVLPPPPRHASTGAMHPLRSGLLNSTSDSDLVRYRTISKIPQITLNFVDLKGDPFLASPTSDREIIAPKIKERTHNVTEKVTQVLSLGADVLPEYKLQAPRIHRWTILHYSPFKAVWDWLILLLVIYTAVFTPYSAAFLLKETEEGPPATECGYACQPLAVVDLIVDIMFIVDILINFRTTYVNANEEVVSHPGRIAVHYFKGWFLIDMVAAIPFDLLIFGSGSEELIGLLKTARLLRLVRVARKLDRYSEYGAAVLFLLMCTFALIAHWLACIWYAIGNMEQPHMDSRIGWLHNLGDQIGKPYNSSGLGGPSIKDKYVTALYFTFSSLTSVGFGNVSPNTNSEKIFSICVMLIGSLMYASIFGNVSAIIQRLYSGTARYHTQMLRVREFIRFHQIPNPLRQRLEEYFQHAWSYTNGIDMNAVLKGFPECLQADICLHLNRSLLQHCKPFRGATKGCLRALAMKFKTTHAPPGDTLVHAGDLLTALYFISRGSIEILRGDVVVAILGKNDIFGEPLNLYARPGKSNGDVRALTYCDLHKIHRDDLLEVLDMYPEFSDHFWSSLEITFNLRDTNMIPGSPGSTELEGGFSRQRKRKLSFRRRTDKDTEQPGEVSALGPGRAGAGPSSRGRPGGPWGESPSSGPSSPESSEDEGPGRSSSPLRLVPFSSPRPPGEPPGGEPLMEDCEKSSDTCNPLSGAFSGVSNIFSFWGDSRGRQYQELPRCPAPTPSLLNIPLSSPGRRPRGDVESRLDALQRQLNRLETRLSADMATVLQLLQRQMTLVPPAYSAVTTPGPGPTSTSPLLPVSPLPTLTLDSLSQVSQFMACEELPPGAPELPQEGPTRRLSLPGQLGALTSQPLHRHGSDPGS

In the case of `CNc1nc(Nc2ccc(-n3cnc(Cl)c3)c(OC)c2)nc2c1CC[C@H]2c1ccccc1`, the IC50 [1] is reported as 2 nM, the inhibition in vivo at 30 mg/kg [2] is reported as 86% and the inhibition in vivo at 10 mg/kg [3] is reported as 59%. The concentration at 3 h [4] was 2100 nM, the concentration at 3 h [5] was 1700 nM and the remaining at 10 min [6] was 96%. It also gave an AUC(0-t) at 24 h [7] of 7.6 µM·h, an Activity [8] of 25% and an F [9] of 49%. It also gave a bioavailability [10] of 44%, a bioavailability [11] of 64% and an IC50 [12] of 200 nM. For the same compound, the NOAEL [13] was 15 µM, the Activity [14] was “Toxic” and the IC50 [15] was 1400 nM. The IC50 [16] was 690 nM, the Activity [17] was “Toxic” and the logD [18] was 4.42. The Fu [19] was 0.1%, the Activity [20] was 25% and the Activity [21] was 25%.
In the case of `CNc1nc(Nc2ccc(-n3cncn3)c(OC)c2)nc(-c2ccccc2)n1`, the IC50 [1] is reported as 120 nM, the Activity [22] is reported as “Non-Toxic” and the Activity [23] is reported as “Active”. For the same compound, the Activity [24] was “Active”.
`CNc1nc(Cc2ccccc2)nc(Nc2ccc(-n3cnc(C)c3)c(OC)c2)n1` showed an IC50 [1] of 31 nM, an inhibition in vivo at 30 mg/kg [2] of 32% and a BPR [25] of 0.47.
